Measured values from ChEMBL document CHEMBL1156736, “Multidentate small-molecule inhibitors of vaccinia H1-related (VHR) phosphatase decrease proliferation of cervix cancer cells” (J Med Chem, 2009).
Activity calls are given as the source filed them. The rule behind the calls is not given here.

Key:
[1] = molecular target: T1, Dual specificity protein phosphatase 3 (Homo sapiens, UniProt P51452); assay: Inhibition of recombinant vaccina H1-related phosphatase expressed in Escherichia coli by Michaelis-Menten kinetic studies
Summary of the method: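 E. coli-expressed VHR (GST-fusion, thrombin-cleaved, gel-filtered) preincubated 10 min with several fixed inhibitor concentrations in Bis-Tris pH 6.0 buffer with DTT and 5% DMSO; started with pNPP at 0.2–10 Km; initial rates at 404 nm, no-enzyme corrected; Ki and mode by nonlinear fit to competitive, uncompetitive or mixed models, compared by AICc.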

[2] = molecular target: T1, Dual specificity protein phosphatase 3; assay: Inhibition of recombinant vaccina H1-related phosphatase
[3] = molecular target: T2, Tyrosine-protein phosphatase non-receptor type 1 (Homo sapiens, UniProt P18031); assay: Inhibition of recombinant PTP1B
T2 sequence (P18031 whole entry): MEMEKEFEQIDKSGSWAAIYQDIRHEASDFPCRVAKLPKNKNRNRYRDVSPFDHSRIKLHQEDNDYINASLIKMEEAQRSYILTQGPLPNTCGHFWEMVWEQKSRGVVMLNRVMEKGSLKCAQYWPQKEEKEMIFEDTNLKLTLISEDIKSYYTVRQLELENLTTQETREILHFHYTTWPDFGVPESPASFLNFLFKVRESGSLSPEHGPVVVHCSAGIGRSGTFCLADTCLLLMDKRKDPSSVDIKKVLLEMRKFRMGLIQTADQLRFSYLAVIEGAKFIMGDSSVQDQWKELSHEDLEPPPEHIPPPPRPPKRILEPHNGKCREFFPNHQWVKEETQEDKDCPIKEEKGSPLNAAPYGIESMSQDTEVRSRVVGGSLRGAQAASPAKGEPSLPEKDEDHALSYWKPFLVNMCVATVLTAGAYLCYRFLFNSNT

HeLa [4] = assay: Induction of apoptosis in human HeLa cells assessed as apoptotic cells at 20 uM after 24 hrs by annexin V/propidium iodide based flow cytometry; format: functional, cell-based
Summary of the method: (§1)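 10^5 cells in DMEM/10% FCS incubated 24 h with 20 μM inhibitor or DMSO, trypsinized; half of cells stained with AnnexinV-FITC and propidium iodide, analysed by flow cytometry; live cells taken as AnnexinV- and PI-negative; mean ± SD from three independent experiments.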

[5] = molecular target: T3, Tyrosine-protein phosphatase non-receptor type 7 (Homo sapiens, UniProt P35236); assay: Inhibition of recombinant HePTP
T3 sequence (P35236 whole entry): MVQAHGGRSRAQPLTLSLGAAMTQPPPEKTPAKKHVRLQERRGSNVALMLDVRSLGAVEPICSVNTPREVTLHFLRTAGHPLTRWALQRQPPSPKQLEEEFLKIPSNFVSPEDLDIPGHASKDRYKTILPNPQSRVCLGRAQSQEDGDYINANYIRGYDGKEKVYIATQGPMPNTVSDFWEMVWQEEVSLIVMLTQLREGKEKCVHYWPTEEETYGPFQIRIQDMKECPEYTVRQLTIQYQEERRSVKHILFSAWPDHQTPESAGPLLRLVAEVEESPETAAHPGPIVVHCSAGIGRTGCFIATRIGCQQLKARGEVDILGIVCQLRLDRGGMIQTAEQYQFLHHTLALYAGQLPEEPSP

[6] = molecular target: T4, Receptor-type tyrosine-protein phosphatase C (Homo sapiens, UniProt P08575); assay: Inhibition of recombinant CD45
T4 sequence (P08575 whole entry): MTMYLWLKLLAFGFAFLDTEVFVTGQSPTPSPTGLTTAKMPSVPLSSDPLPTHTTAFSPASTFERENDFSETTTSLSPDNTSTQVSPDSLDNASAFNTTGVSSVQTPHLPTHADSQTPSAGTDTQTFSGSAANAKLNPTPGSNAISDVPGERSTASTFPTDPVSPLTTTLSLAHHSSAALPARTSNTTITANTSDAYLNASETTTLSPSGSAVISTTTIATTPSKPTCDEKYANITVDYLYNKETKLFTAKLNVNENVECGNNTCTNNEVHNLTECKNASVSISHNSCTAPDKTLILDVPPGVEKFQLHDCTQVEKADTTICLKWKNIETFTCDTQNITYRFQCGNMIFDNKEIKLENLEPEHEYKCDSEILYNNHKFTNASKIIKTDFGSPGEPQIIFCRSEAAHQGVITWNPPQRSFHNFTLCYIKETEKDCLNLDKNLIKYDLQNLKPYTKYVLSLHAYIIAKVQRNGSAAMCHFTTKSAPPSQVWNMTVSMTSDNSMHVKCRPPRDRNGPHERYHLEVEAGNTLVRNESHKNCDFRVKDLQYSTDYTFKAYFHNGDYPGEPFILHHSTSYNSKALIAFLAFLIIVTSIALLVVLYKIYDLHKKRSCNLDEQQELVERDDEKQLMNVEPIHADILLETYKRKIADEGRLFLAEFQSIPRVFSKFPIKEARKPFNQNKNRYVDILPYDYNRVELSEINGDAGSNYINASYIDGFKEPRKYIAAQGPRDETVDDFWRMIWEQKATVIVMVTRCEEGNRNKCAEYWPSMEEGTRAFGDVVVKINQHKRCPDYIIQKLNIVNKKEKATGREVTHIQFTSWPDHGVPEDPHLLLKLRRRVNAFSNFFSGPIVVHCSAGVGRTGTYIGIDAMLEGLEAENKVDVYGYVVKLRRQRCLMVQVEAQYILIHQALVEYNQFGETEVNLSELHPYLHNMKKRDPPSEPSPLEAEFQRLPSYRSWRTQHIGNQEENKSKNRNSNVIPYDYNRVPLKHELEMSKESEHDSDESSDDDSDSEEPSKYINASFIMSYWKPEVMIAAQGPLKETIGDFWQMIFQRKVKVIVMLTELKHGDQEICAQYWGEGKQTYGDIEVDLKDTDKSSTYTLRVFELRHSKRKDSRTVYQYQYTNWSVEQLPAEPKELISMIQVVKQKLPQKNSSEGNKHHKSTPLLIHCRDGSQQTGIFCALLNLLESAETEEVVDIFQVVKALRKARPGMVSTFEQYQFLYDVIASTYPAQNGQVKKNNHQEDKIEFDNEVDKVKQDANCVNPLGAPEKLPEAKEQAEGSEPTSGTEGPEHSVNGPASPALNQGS

HeLa [7] = assay: Antiproliferative activity against human HeLa cells at 20 uM after 24 hrs by [3H]thymidine incorporation assay relative to control; format: functional
Summary of the method: (§2)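 5×10^4 cells in DMEM complete medium exposed 24 h to 20 μM inhibitor or DMSO vehicle; [3H]thymidine ([…]) added for final 4 h, cells harvested onto glass fiber filters, radioactivity by scintillation counting; expressed relative to DMSO control; mean ± SD of three independent experiments.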

[8] = molecular target: T5, M-phase inducer phosphatase 1 (Homo sapiens, UniProt P30304); assay: Inhibition of recombinant Cdc25a
T5 sequence (P30304 whole entry): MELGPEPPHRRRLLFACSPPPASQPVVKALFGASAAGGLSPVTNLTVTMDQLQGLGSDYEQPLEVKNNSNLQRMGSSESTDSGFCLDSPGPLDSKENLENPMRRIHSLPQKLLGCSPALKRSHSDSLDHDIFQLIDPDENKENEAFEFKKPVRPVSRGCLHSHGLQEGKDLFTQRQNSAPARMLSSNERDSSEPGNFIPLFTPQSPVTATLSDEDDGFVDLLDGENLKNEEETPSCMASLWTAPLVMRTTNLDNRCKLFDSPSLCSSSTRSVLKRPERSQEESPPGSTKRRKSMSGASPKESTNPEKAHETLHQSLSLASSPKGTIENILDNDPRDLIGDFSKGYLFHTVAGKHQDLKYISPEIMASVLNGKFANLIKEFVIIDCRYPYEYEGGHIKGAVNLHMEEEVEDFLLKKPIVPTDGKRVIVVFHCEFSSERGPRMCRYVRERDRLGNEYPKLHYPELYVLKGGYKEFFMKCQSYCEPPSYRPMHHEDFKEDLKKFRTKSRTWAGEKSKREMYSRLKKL

[9] = molecular target: T6, Dual specificity protein phosphatase 1 (Homo sapiens, UniProt P28562); assay: Inhibition of recombinant MKP1
T6 sequence (P28562 whole entry): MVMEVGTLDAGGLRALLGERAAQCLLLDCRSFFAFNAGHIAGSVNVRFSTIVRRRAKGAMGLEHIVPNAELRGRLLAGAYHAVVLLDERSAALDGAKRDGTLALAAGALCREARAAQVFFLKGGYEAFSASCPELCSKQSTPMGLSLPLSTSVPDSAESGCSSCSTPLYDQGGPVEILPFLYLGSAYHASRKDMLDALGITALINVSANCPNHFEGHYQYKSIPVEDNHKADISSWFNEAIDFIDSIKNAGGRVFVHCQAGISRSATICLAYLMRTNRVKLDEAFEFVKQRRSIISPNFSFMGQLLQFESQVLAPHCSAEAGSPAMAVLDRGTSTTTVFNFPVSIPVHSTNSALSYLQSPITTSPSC

Ca-Ski [10] = assay: Antiproliferative activity against human CaSki cells at 20 uM after 24 hrs by [3H]thymidine incorporation assay relative to control; format: functional; summary of the method: as §2
HeLa [11] = assay: Antiproliferative activity against human HeLa cells at 20 uM after 24 hrs by Trypan blue assay; format: functional
Summary of the method: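 10^5 cells (HeLa in DMEM/10% FCS; primary normal keratinocytes from hysterectomy tissue, trypsin-EDTA dispersed, in K-SFM with EGF, pituitary hormone) treated 24 h with 20 μM inhibitor or DMSO; trypsinized and counted with trypan blue in a counting chamber; cell numbers as percentage of DMSO control; mean ± SD, three independent experiments.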

Ca-Ski [12] = assay: Induction of apoptosis in human CaSki cells assessed as apoptotic cells at 20 uM after 24 hrs by annexin V/propidium iodide based flow cytometry; format: functional, cell-based; summary of the method: as §1

T1 sequence (P51452 whole entry, the tested form may be a part): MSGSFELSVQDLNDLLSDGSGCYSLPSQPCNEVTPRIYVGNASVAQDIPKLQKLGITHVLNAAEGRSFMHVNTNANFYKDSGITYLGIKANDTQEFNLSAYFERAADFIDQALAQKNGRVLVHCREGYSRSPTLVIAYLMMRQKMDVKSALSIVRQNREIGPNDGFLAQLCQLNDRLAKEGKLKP

Cc1ccc(C)n1-c1ccc(C(=O)O)c(O)c1
Ki [1]: 12800 nM

COc1ccc(N2C(=O)/C(=C/c3ccc(I)o3)C(=O)NC2=S)cc1 (mixture of isomers)
Ki [1]: 4440 nM

C=CCN1C(=O)/C(=C\C=C\c2ccco2)C(=O)NC1=S (mixture of isomers)
Ki [1]: 15800 nM

CC1=C(C#N)c2nc(N)c(C#N)c(C)c2/C1=C/c1ccc(-c2ccc(C(=O)O)c(Cl)c2)o1
Ki [1]: 3870 nM

S=C(Nc1ccc2c(c1)oc1ccccc12)Nc1cccc2ccccc12
Ki [1]: 2940 nM

O=C(/C=C/c1ccc(-c2ccccc2[N+](=O)[O-])o1)Nc1ccc(-c2nc3ccccc3o2)cc1
Ki [1]: 1760 nM

O=C1NC(=O)N(c2cccc(Br)c2)C(=O)/C1=C/c1ccc(-c2ccc(C(=O)O)cc2)o1 (mixture of isomers)
Ki [1]: 16200 nM

O=C1/C(=C/c2cn(-c3ccccc3)nc2-c2ccc(S(=O)(=O)N3CCOCC3)cc2)SC(=S)N1CCS(=O)(=O)O
IC50 [2]: 2400 nM

O=C1/C(=C/c2cn(-c3ccccc3)nc2-c2ccc(Cl)cc2)SC(=S)N1CCS(=O)(=O)O
IC50 [2]: 1800 nM

O=C1/C(=C/c2cn(-c3ccccc3)nc2-c2ccc(OCc3ccccc3F)cc2)SC(=S)N1CCS(=O)(=O)O
IC50 [3]: 420 nM | Activity (HeLa [4]): inactive | IC50 [5]: 870 nM | IC50 [6]: 500 nM | Activity (HeLa [7]): 58% | IC50 [8]: 2800 nM | IC50 [9]: 520 nM | Activity (Ca-Ski [10]): 74% | Activity (HeLa [11]): >50% | Activity (Ca-Ski [12]): inactive

O=C(O)C(Cc1ccccc1)N1C(=O)/C(=C/C=C/c2ccccc2)SC1=S (configuration not stated)
Ki [1]: 2010 nM

Cc1cc(Br)c(-c2ccc(/C=C3\NC(=S)NC3=O)o2)cc1C
Ki [1]: 3190 nM

CCOC(=O)c1[nH]nc2c1C(=O)N(c1ccc(Br)cc1)C2=O
Ki [1]: 2640 nM

COc1ccc(OC)c2c1C(=O)c1ccccc1C2=O [1,4-DIMETHOXYANTHRAQUINONE]
Ki [1]: 3070 nM

O=C(O)c1cccc(-c2ccc(/C=N/Nc3ccc([N+](=O)[O-])cn3)o2)c1
Ki [1]: 13800 nM

O=C1/C(=C/c2cn(-c3ccccc3)nc2-c2ccc(S(=O)(=O)N3CCCCC3)cc2)SC(=S)N1CCS(=O)(=O)O
IC50 [3]: 2200 nM | IC50 [5]: 2400 nM | IC50 [6]: 1800 nM | Activity (HeLa [7]): <=30% | IC50 [8]: > 10000 nM | IC50 [9]: 2800 nM | Activity (Ca-Ski [10]): >50% | Activity (HeLa [11]): Active

O=C1/C(=C/c2ccc(-c3cccc(Cl)c3)o2)SC(=S)N1CCS(=O)(=O)O
Ki [1]: 3130 nM

Cc1ccc(-c2nn(-c3ccccc3)cc2/C=C2\SC(=S)N(CCS(=O)(=O)O)C2=O)cc1
IC50 [2]: 3100 nM

Cc1ccc(C)n1-c1ccc(SCC(=O)O)cc1
Ki [1]: 2090 nM

O=C1NC(=S)N(c2ccc(F)cc2)C(=O)/C1=C/c1ccc(Br)o1
Ki [1]: 12100 nM

COc1ccc(-c2nn(-c3ccccc3)cc2/C=C2\SC(=S)N(CCS(=O)(=O)O)C2=O)cc1
IC50 [2]: 1800 nM

O=C1NC(=S)/C(=C/c2ccc(-c3ccc([N+](=O)[O-])cc3)o2)S1
Ki [1]: 1860 nM

O=C1c2cccc3c4ccccc4n(c23)C(=O)C1(O)O
Ki [1]: 13800 nM

O=C1NC(=S)N(c2cccc(Cl)c2)C(=O)/C1=C\c1ccc[nH]1 (mixture of isomers)
Ki [1]: 3490 nM

O=C1/C(=C/c2cn(-c3ccccc3)nc2-c2ccc(OCc3ccccc3)cc2)SC(=S)N1CCS(=O)(=O)O
IC50 [3]: 1800 nM | IC50 [5]: 1500 nM | Activity (HeLa [7]): <=30% | Activity (Ca-Ski [10]): >50% | Activity (HeLa [11]): Active

O=C1C(Cl)=C/C(=N\S(=O)(=O)c2ccc(Cl)cc2)C(Cl)=C1Cl
Ki [1]: 13400 nM

O=C(/C=C/c1ccco1)/C=C/c1ccc(-c2ccc(Cl)c(Cl)c2)o1
Ki [1]: 15900 nM
